Results from ChEMBL document CHEMBL1649143, “In vitro activities of fluconazole and voriconazole against clinical isolates of Candida spp. determined by disk diffusion testing in Turin, Italy” (2009).
≈ marks a conversion by molar mass, not a printed value.

Experiments:
[1] = Antifungal activity against Candida holmii assessed as percent susceptible isolates at 1 ug/disc by CLSI M44-A disk diffusion method; assay type: functional; conditions: Kazachstania exigua
Outline: (§1)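 Agar disk diffusion per CLSI M44-A on clinical Candida isolates collected in Turin, Italy; 1,024 isolates tested in total. Each isolate was classed as susceptible (S), susceptible-dose dependent (SDD) or resistant (R), and the percentage of isolates per species in each category was reported.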

Candida parapsilosis [2] = assay: Antifungal activity against Candida parapsilosis by reference dilution method; assay type: functional; conditions: Lodderomyces parapsilosis
Kluyveromyces marxianus [3] = assay: Antifungal activity against Candida kefyr by reference dilution method; assay type: functional
Kluyveromyces marxianus [4] = assay: Antifungal activity against Candida kefyr assessed as percent susceptible isolates at 1 ug/disc by CLSI M44-A disk diffusion method; assay type: functional; outline: as §1
Pichia norvegensis [5] = assay: Antifungal activity against Candida norvegensis assessed as percent susceptible isolates at 1 ug/disc by CLSI M44-A disk diffusion method
Cyberlindnera jadinii = assay: Antifungal against Candida utilis assessed as percent susceptible isolates at 1 ug/disc by CLSI M44-A disk diffusion method; assay type: functional; outline: as §1
Candida tropicalis [6] = assay: Antifungal activity against Candida tropicalis assessed as dose dependent percent susceptible isolates at 1 ug/disc by CLSI M44-A disk diffusion method; assay type: functional; outline: as §1
Candida = assay: Antifungal activity against Candida sp. by reference dilution method; assay type: functional
Candida parapsilosis [7] = assay: Antifungal activity against Candida parapsilosis assessed as percent susceptible isolates at 1 ug/disc by CLSI M44-A disk diffusion method; assay type: functional; outline: as §1
Pichia fermentans = assay: Antifungal activity against Candida lambica assessed as percent susceptible isolates at 1 ug/disc by CLSI M44-A disk diffusion method; assay type: functional; outline: as §1
Pichia norvegensis [8] = assay: Antifungal activity against Candida norvegensis by reference dilution method; assay type: functional
Diutina rugosa = assay: Antifungal activity against Candida rugosa assessed as percent susceptible isolates at 1 ug/disc by CLSI M44-A disk diffusion method; assay type: functional; outline: as §1
Nakaseomyces glabratus [9] = assay: Antifungal activity against Candida glabrata by reference dilution method; assay type: functional
Clavispora lusitaniae = assay: Antifungal activity against Candida lusitaniae assessed as percent susceptible isolates at 1 ug/disc by CLSI M44-A disk diffusion method; assay type: functional; outline: as §1
Pichia kudriavzevii [10] = assay: Antifungal activity against Candida krusei assessed as dose dependent percent susceptible isolates at 1 ug/disc by CLSI M44-A disk diffusion method; assay type: functional; outline: as §1
Pichia kudriavzevii [11] = assay: Antifungal activity against Candida krusei by reference dilution method; assay type: functional
Candida tropicalis [12] = assay: Antifungal activity against Candida tropicalis assessed as percent susceptible isolates at 1 ug/disc by CLSI M44-A disk diffusion method; assay type: functional; outline: as §1
Pichia kudriavzevii [13] = assay: Antifungal activity against Candida krusei assessed as percent resistant isolates at 1 ug/disc by CLSI M44-A disk diffusion method; assay type: functional; outline: as §1
Candida albicans [14] = assay: Antifungal activity against Candida albicans by reference dilution method; assay type: functional
Nakaseomyces glabratus [15] = assay: Antifungal activity against Candida glabrata assessed as dose dependent percent susceptible isolates at 1 ug/disc by CLSI M44-A disk diffusion method; assay type: functional; outline: as §1
Pichia norvegensis [16] = assay: Antifungal activity against Candida norvegensis assessed as percent dose dependent percent susceptible isolates at 1 ug/disc by CLSI M44-A disk diffusion method; assay type: functional; outline: as §1
Candida albicans [17] = assay: Antifungal activity against Candida albicans assessed as percent susceptible isolates at 1 ug/disc by CLSI M44-A disk diffusion method; assay type: functional; outline: as §1
Nakaseomyces glabratus [18] = assay: Antifungal activity against Candida glabrata assessed as percent susceptible isolates at 1 ug/disc by CLSI M44-A disk diffusion method; assay type: functional; outline: as §1
[Candida] intermedia = Antifungal activity against Candida intermedia assessed as percent susceptible isolates at 1 ug/disc by CLSI M44-A disk diffusion method; assay type: functional, Sungouiella intermedia; outline: as §1
Candida tropicalis [19] = assay: Antifungal activity against Candida tropicalis by reference dilution method; assay type: functional
Pichia kudriavzevii [20] = assay: Antifungal activity against Candida krusei assessed as percent susceptible isolates at 1 ug/disc by CLSI M44-A disk diffusion method; assay type: functional; outline: as §1
Kluyveromyces marxianus [21] = assay: Antifungal activity against Candida kefyr assessed as percent dose dependent percent susceptible isolates at 1 ug/disc by CLSI M44-A disk diffusion method; assay type: functional; outline: as §1
[22] = Antifungal activity against Candida membranifaciens assessed as percent susceptible isolates at 1 ug/disc by CLSI M44-A disk diffusion method; assay type: functional; outline: as §1
[23] = Antifungal activity against Candida humicola assessed as percent susceptible isolates at 1 ug/disc by CLSI M44-A disk diffusion method; assay type: functional; outline: as §1
Candida tropicalis [24] = assay: Antifungal activity against Candida tropicalis assessed as percent resistant isolates at 1 ug/disc by CLSI M44-A disk diffusion method; assay type: functional; outline: as §1
Nakaseomyces glabratus [25] = assay: Antifungal activity against Candida glabrata assessed as percent resistant isolates at 1 ug/disc by CLSI M44-A disk diffusion method; assay type: functional; outline: as §1

C[C@@H](c1ncncc1F)[C@](O)(Cn1cncn1)c1ccc(F)cc1F [VORICONAZOLE]
Activity [1]: 100%
MIC50 (Candida parapsilosis [2]): 0.06 µg/mL (≈ 0.172 µM)
MIC90 (Candida parapsilosis [2]): 0.12 µg/mL (≈ 0.344 µM)
MIC (Kluyveromyces marxianus [3]): 0.008 µg/mL (≈ 0.0229 µM)
MIC50 (Kluyveromyces marxianus [3]): 0.01 µg/mL (≈ 0.0286 µM)
MIC90 (Kluyveromyces marxianus [3]): 0.06 µg/mL (≈ 0.172 µM)
Activity (Kluyveromyces marxianus [4]): 96%
Activity (Pichia norvegensis [5]): 93%
Activity (Cyberlindnera jadinii): 100%
Activity (Candida tropicalis [6]): 3%
MIC50 (Candida): 0.06 µg/mL (≈ 0.172 µM)
MIC90 (Candida): 1 µg/mL (≈ 2.86 µM)
Activity (Candida parapsilosis [7]): 100%
Activity (Pichia fermentans): 100%
MIC50 (Pichia norvegensis [8]): 0.25 µg/mL (≈ 0.716 µM)
MIC90 (Pichia norvegensis [8]): 1 µg/mL (≈ 2.86 µM)
Activity (Diutina rugosa): 100%
MIC50 (Nakaseomyces glabratus [9]): 0.25 µg/mL (≈ 0.716 µM)
MIC90 (Nakaseomyces glabratus [9]): 4 µg/mL (≈ 11.5 µM)
Activity (Clavispora lusitaniae): 100%
Activity (Pichia kudriavzevii [10]): 4%
MIC50 (Pichia kudriavzevii [11]): 0.5 µg/mL (≈ 1.43 µM)
MIC90 (Pichia kudriavzevii [11]): 2 µg/mL (≈ 5.73 µM)
Activity (Candida tropicalis [12]): 90%
Activity (Pichia kudriavzevii [13]): 4%
MIC50 (Candida albicans [14]): 0.06 µg/mL (≈ 0.172 µM)
MIC90 (Candida albicans [14]): 0.12 µg/mL (≈ 0.344 µM)
Activity (Nakaseomyces glabratus [15]): 3%
Activity (Pichia norvegensis [16]): 7%
Activity (Candida albicans [17]): 99.8%
Activity (Nakaseomyces glabratus [18]): 87%
Activity ([Candida] intermedia): 100%
MIC50 (Candida tropicalis [19]): 0.12 µg/mL (≈ 0.344 µM)
MIC90 (Candida tropicalis [19]): 2 µg/mL (≈ 5.73 µM)
Activity (Pichia kudriavzevii [20]): 92%
Activity (Kluyveromyces marxianus [21]): 4%
Activity [22]: 100%
Activity [23]: 100%
Activity (Candida tropicalis [24]): 7%
Activity (Nakaseomyces glabratus [25]): 11%
